From ChEMBL document CHEMBL1140161, “Structure-activity relationships in 1,4-benzodioxan-related compounds. 9. From 1,4-benzodioxane to 1,4-dioxane ring as a promising template of novel alpha1D-adrenoreceptor antagonists, 5-HT1A full agonists, and cytotoxic agents” (J Med Chem, 2008)
Active and inactive are the calls of the source. The calls are words filed in the database; no cut-off is given here.

Experiments:
[1] = molecular target: T1, Alpha-1A adrenergic receptor (Homo sapiens, UniProt P35348); assay: Displacement of [3H]prazosin from human cloned alpha1A adrenoceptor expressed in CHO cells; format: cell-based
T1 sequence (P35348 whole entry): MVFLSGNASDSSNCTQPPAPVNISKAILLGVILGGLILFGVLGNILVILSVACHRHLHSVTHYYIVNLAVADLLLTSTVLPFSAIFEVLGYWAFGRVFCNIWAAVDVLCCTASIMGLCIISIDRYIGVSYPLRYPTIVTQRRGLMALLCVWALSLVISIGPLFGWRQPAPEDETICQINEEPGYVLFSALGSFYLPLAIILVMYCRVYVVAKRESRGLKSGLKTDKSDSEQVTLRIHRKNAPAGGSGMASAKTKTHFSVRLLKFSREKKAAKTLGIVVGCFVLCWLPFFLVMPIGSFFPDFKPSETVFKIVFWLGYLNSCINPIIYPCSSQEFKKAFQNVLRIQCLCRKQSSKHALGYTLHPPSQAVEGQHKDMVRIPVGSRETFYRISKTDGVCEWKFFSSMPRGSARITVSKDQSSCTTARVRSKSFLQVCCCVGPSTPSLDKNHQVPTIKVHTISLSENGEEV
Outline: (§1)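 [3H]prazosin binding to cloned human α1-adrenoceptor subtypes expressed in CHO cell membranes. Affinity reported as pKi for each subtype.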

[2] = molecular target: T2, Alpha-1B adrenergic receptor (Homo sapiens, UniProt P35368); assay: Displacement of [3H]prazosin from human cloned Alpha-1B adrenoceptor expressed in CHO cells; format: cell-based; outline: as §1
T2 sequence (P35368 whole entry): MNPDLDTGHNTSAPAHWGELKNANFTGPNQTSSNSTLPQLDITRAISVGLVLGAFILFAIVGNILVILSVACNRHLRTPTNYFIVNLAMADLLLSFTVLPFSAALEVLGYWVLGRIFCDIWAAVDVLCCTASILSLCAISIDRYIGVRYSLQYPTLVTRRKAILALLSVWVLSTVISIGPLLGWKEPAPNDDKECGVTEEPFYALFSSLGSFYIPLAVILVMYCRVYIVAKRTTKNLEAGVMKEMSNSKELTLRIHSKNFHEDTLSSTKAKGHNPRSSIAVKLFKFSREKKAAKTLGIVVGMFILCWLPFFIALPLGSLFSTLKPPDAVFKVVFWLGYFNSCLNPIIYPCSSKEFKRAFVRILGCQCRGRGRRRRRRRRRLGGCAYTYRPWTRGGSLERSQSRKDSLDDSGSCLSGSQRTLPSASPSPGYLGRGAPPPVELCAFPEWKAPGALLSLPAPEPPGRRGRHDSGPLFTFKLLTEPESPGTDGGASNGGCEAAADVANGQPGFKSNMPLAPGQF

[3] = molecular target: T3, Alpha-1A adrenergic receptor (Rattus norvegicus) (UniProt P43140); assay: Antagonist activity at alpha1A adrenoceptor in Wistar rat prostatic vas deferens assessed as inhibition of (-)-noradrenaline-induced contraction after 30 mins; format: functional, tissue-based
T3 sequence (whole entry): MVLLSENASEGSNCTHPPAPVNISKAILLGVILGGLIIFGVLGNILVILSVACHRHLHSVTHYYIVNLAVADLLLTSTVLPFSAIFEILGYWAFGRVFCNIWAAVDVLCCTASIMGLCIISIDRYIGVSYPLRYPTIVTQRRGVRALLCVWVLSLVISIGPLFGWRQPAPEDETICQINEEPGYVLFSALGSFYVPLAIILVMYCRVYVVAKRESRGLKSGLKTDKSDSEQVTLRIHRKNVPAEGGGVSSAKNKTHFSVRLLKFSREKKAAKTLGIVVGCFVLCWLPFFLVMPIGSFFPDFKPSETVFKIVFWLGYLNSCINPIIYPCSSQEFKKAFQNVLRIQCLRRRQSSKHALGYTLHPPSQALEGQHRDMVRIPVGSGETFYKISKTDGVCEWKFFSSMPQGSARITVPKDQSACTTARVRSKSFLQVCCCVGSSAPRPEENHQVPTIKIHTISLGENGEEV

[4] = molecular target: T4, Alpha-1B adrenergic receptor (Rattus norvegicus) (UniProt P15823); assay: Antagonist activity at alpha1B adrenoceptor in Wistar rat spleen assessed as inhibition of (-)-phenylephrine-induced contraction after 30 mins; format: functional, tissue-based
T4 sequence (whole entry): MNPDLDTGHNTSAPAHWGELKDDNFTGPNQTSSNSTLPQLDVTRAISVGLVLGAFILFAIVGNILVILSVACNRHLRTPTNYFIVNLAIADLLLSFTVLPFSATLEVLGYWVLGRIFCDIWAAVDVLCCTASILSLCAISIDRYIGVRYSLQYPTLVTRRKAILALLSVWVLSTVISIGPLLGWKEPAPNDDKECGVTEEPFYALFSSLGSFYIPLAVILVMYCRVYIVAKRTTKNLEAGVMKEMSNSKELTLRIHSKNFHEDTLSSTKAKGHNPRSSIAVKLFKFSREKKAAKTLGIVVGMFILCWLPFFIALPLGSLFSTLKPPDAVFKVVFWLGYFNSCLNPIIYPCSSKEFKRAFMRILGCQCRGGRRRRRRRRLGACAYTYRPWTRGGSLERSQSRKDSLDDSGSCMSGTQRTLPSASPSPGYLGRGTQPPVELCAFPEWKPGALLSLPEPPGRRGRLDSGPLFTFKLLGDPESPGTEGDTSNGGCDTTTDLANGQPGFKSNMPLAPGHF

[5] = molecular target: T5, Alpha-1D adrenergic receptor (Rattus norvegicus) (UniProt P23944); assay: Antagonist activity at Alpha-1D adrenoceptor in Wistar rat thoracic aorta assessed as inhibition of (-)-noradrenaline-induced contraction after 30 mins; format: functional, tissue-based
T5 sequence (whole entry): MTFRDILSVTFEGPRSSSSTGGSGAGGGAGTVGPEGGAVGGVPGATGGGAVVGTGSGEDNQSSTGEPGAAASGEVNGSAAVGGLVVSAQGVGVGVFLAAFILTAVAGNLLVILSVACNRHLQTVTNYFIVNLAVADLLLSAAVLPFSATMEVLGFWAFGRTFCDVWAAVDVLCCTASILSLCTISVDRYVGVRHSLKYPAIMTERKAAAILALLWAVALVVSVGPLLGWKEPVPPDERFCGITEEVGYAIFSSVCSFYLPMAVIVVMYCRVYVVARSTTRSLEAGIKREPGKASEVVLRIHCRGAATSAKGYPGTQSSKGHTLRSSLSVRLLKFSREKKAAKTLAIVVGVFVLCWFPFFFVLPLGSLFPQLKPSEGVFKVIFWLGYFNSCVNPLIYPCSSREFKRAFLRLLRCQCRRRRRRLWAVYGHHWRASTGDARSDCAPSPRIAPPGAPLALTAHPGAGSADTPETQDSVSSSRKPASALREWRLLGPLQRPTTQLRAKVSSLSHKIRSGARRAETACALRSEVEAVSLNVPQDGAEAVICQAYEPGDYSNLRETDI

[6] = system: PC-3; assay: Cytotoxicity against human PC3 cells after 48 hrs by SRB assay; format: functional; settings: for GI50 / TGI / CC50: PC-3, 48 h; for CC50: read-out: LC50 (the source's name)
Outline: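 PC-3 human prostate cancer cells. Growth measured by sulforhodamine B staining following the NCI protocol. […] Values are means of quadruplicate determinations ± standard error (n = 5).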

SMILES | Ki [1] [µM] | Ki [2] [µM] | pKb [3] | pKb [4] | pKb [5] | GI50 [6] [µM] | TGI [6] [µM] | CC50 [6] [µM] | Activity [6]
c1ccc(OCCNC[C@@H]2COC(c3ccccc3)(c3ccccc3)CO2)cc1 | 0.224 | 0.141 | 6.15 | 6.28 | 7.19 | 9.9 | 19.4 | 45.2 | –
c1ccc(OCCNC[C@@H]2COCC(c3ccccc3)(c3ccccc3)O2)cc1 | 0.17 | 0.12 | 6.93 | 7.84 | 7.6 | 1 | 3.9 | 6.2 | –
c1ccc(OCCNC[C@@H]2CO[C@@H](c3ccccc3)CO2)cc1 (relative stereo) | 0.537 | > 1 | 7 | 6.97 | 6.56 | 177 | 252 | > 300 | –
COc1cccc(OC)c1OCCNC[C@@H]1COC(c2ccccc2)(c2ccccc2)CO1 | 0.0891 | 0.126 | 6.08 | 5.74 | 7.38 | 19.9 | 31.6 | 40 | –
COc1ccccc1OCCNC[C@@H]1CO[C@@H](c2ccccc2)CO1 (relative stereo) | 0.158 | 0.282 | 7.1 | 7.44 | 7.48 | 30.1 | – | – | inactive
COc1ccccc1OCCNC[C@@H]1COC[C@H](c2ccccc2)O1 (relative stereo) | 0.2 | 0.269 | 6.57 | 7.4 | 7.2 | 79 | 158 | 251 | –
c1ccc(OCCNC[C@@H]2CO[C@H](c3ccccc3)CO2)cc1 (relative stereo) | > 1 | > 1 | 6.89 | 6.68 | 7.05 | 190 | 239 | > 300 | –
COc1ccccc1OCCNC[C@@H]1COC(c2ccccc2)(c2ccccc2)CO1 | 0.0741 | 0.0741 | 6.37 | 6.81 | 7.71 | 7.8 | 16.1 | 35.8 | –
COc1cccc(OC)c1OCCNC[C@@H]1CO[C@H](c2ccccc2)CO1 (relative stereo) | > 1 | > 1 | 5.96 | 6.7 | 6.08 | 199 | 251 | > 300 | –
c1ccc(OCCNC[C@@H]2COC[C@@H](c3ccccc3)O2)cc1 (relative stereo) | 0.407 | > 1 | 7.21 | 6.88 | 6.38 | 158 | 223 | > 300 | –
COc1cccc(OC)c1OCCNC[C@@H]1COCC(c2ccccc2)(c2ccccc2)O1 | 0.339 | 0.324 | 6.71 | 6.24 | 7.22 | 25.1 | 31.6 | 35 | –
COc1cccc(OC)c1OCCNC[C@@H]1COC[C@H](c2ccccc2)O1 (relative stereo) | 0.468 | > 1 | 6.42 | 5.84 | 6.55 | 79.4 | 178 | 282 | –
COc1ccccc1OCCNC[C@@H]1CO[C@H](c2ccccc2)CO1 (relative stereo) | 0.437 | 0.263 | 6.47 | 6.89 | 6.84 | 199 | 251 | > 300 | –
COc1ccccc1OCCNC[C@@H]1COCC(c2ccccc2)(c2ccccc2)O1 | 0.0275 | 0.0562 | 6.65 | 6.86 | 8.32 | 6.3 | 15.4 | 35.1 | –
